This is an account of results in ChEMBL document CHEMBL3865824, “New (E)-1-alkyl-1H-benzo[d]imidazol-2-yl)methylene)indolin-2-ones: Synthesis, in vitro cytotoxicity evaluation and apoptosis inducing studies” (Eur J Med Chem, 2016).

A short description of assay [1]: Cytotoxicity against human MDA-MB-231 cells assessed as reduction in cell viability after 48 hrs by MTT assay. To be noted: MDA-MB-231, 48 h. Type of assay: functional, cell-based. An outline of the steps:
(§1)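 Cells grown in DMEM or MEM with 10% FBS at 37 °C, 5% CO2. Seeded at 1×10^4 cells/well, incubated 48 h, then exposed to compound for 48 h with vehicle control. MTT (5 mg/mL stock) added for 4 h; formazan dissolved in DMSO, absorbance read at 570 nm. Preliminary screen at 50 µM. Compounds giving >50% inhibition were tested for dose-response curves; IC50 derived by linear regression of % inhibition versus concentration. Mean of three independent experiments in triplicate.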
For orientation: Tetrazolium dyes change colour on reduction, which living cells bring about.

Assay [2] can be described thus: Cytotoxicity against human DU145 cells assessed as reduction in cell viability after 48 hrs by MTT assay. Conditions: DU-145, 48 h. Type of assay: functional, cell-based. An outline of the steps:
as §1

Assay [3] is described as follows: Cytotoxicity against HGC cells assessed as growth inhibition at 50 uM after 48 hrs by MTT assay relative to control. To be noted: Homo sapiens, read-out: GI. Type of assay: functional. An outline of the steps:
as §1

Assay [4] can be described thus: Cytotoxicity against human A549 cells assessed as reduction in cell viability after 48 hrs by MTT assay. Type of assay: functional, cell-based. To be noted: A549, 48 h. An outline of the steps: as §1
Assay [5] is described as follows: Cytotoxicity against human DU145 cells assessed as growth inhibition at 50 uM after 48 hrs by MTT assay relative to control. To be noted: DU-145, 48 h, read-out: GI. Type of assay: functional. An outline of the steps: as §1
Assay [6] can be described thus: Cytotoxicity against human PC3 cells assessed as growth inhibition at 50 uM after 48 hrs by MTT assay relative to control. Type of assay: functional. Conditions: PC-3, 48 h, read-out: GI. An outline of the steps:
as §1

Assay [7] can be described thus: Cytotoxicity against human MCF7 cells assessed as reduction in cell viability after 48 hrs by MTT assay. Type of assay: functional, cell-based. Conditions: MCF7, 48 h. An outline of the steps: as §1
Assay [8] is described as follows: Cytotoxicity against HGC cells assessed as reduction in cell viability after 48 hrs by MTT assay. Type of assay: functional, cell-based. To be noted: Homo sapiens. An outline of the steps: as §1
Assay [9] is described as follows: Cytotoxicity against human A549 cells assessed as growth inhibition at 50 uM after 48 hrs by MTT assay relative to control. Type of assay: functional. To be noted: A549, 48 h, read-out: GI. An outline of the steps: as §1
Assay [10] in a line: Cytotoxicity against human PC3 cells assessed as reduction in cell viability after 48 hrs by MTT assay. Type of assay: functional, cell-based. To be noted: PC-3, 48 h. An outline of the steps: as §1
The nature of assay [11]: Cytotoxicity against human BT549 cells assessed as reduction in cell viability after 48 hrs by MTT assay. Type of assay: functional, cell-based. To be noted: BT-549, 48 h. An outline of the steps:
as §1

The nature of assay [12]: Cytotoxicity against human BT549 cells assessed as growth inhibition at 50 uM after 48 hrs by MTT assay relative to control. Type of assay: functional. Conditions: BT-549, 48 h, read-out: GI. An outline of the steps: as §1
Assay [13] can be described thus: Cytotoxicity against […] cells assessed as growth inhibition at 50 uM after 48 hrs by MTT assay relative to control. Type of assay: functional. To be noted: Mus musculus, 4T1, 48 h; read-out: GI. An outline of the steps:
as §1

The nature of assay [14]: Cytotoxicity against […] cells assessed as reduction in cell viability after 48 hrs by MTT assay. Type of assay: functional, cell-based. Conditions: 4T1, 48 h. An outline of the steps: as §1
A short description of assay [15]: Cytotoxicity against human MCF7 cells assessed as growth inhibition at 50 uM after 48 hrs by MTT assay relative to control. Type of assay: functional. Conditions: MCF7, 48 h, read-out: GI. An outline of the steps:
as §1

Assay [16] is described as follows: Cytotoxicity against human MDA-MB-231 cells assessed as growth inhibition at 50 uM after 48 hrs by MTT assay relative to control. Type of assay: functional. Conditions: MDA-MB-231, 48 h, read-out: GI. An outline of the steps: as §1

Each structure is given as a SMILES string.

Regarding `CCn1c(/C=C2/C(=O)Nc3ccc(Cl)cc32)nc2ccccc21`, the IC50 was 37.5 µM in assay [1]; greater than 50 µM in assay [2]; greater than 50 µM in assay [4]; greater than 50 µM in [7]; greater than 50 µM in assay [8]; greater than 50 µM in [10]. The IC50 in [11] and in assay [14] was greater than 50 µM in each case. For the same molecule, the inhibition of growth at 50 µM in assay [3], in [5], in assay [6], in assay [9], in [12] and in assay [13] was less than 50% each time. Further, the inhibition of growth at 50 µM in assay [15] is less than 50%; in assay [16], greater than 50%.
As for `Cn1c(/C=C2/C(=O)Nc3ccc([N+](=O)[O-])cc32)nc2ccccc21`, the IC50 in assay [2], in assay [4], in [10] and in assay [14] was greater than 50 µM each time. In addition, the inhibition of growth at 50 µM in [5], in assay [6], in assay [9] and in assay [13] was less than 50% each time.
`CCn1c(/C=C2/C(=O)Nc3ccc([N+](=O)[O-])cc32)nc2ccccc21`: the IC50 in assay [2] is greater than 50 µM; in assay [4] it was greater than 50 µM; in assay [7], greater than 50 µM; in [8], greater than 50 µM; in assay [10], 40.1 µM; in [11], greater than 50 µM. In addition, the IC50 in [14] is greater than 50 µM. The inhibition of growth at 50 µM in [3] is less than 50%; in assay [5], less than 50%; in assay [6], greater than 50%; in assay [9] it was less than 50%; in assay [12] it was less than 50%; in assay [13], less than 50%. For the same molecule, the inhibition of growth at 50 µM in [15] was less than 50%.
Turning to `Cc1ccc2c(c1)/C(=C\c1nc3ccccc3n1C)C(=O)N2`, the IC50 in assay [2], in assay [4], in assay [8], in [10], in assay [11] and in [14] was greater than 50 µM each time. In addition, the inhibition of growth at 50 µM in assay [3], in assay [5], in assay [6], in assay [9], in assay [12] and in assay [13] was less than 50% throughout.
`CC(C)n1c(/C=C2/C(=O)Nc3ccccc32)nc2ccccc21`: the IC50 in assay [1] was found to be 30.4 µM; in [2] it was 38.1 µM; in assay [4], 35.3 µM; in [7], 39.5 µM; in [8], 33.5 µM; in [10], 37.6 µM. Also, the IC50 turned out to be 38.9 µM in assay [11] and 40.4 µM in assay [14]. In addition, the inhibition of growth at 50 µM in assay [3], in assay [5], in assay [6], in assay [9], in assay [12] and in assay [13] was greater than 50% throughout. In addition, the inhibition of growth at 50 µM in assay [15] and in assay [16] was greater than 50% each time.
Turning to `Cn1c(/C=C2/C(=O)Nc3ccc(Cl)cc32)nc2ccccc21`, the IC50 in assay [1] is 37.6 µM; in assay [2], 38.9 µM; in [4], 39.7 µM; in assay [7] it was greater than 50 µM; in assay [8], 43.6 µM; in [10] it was greater than 50 µM. Further, the concentration for half-maximal inhibition (IC50) in assay [11] is 39.1 µM; in assay [14], 43.6 µM. The inhibition of growth at 50 µM is greater than 50% in [3]; greater than 50% in assay [5]; less than 50% in assay [6]; greater than 50% in assay [9]; greater than 50% in assay [12]; greater than 50% in [13]. For the same molecule, the values for the inhibition of growth at 50 µM in assay [15] and in assay [16] were less than 50% and greater than 50%, respectively.
Consider `CCn1c(/C=C2/C(=O)Nc3ccc(F)cc32)nc2ccccc21`, for which the IC50 in assay [1] is greater than 50 µM; in [2], 40.6 µM; in assay [4] it was greater than 50 µM; in [7], greater than 50 µM; in assay [8] it was greater than 50 µM; in assay [10], greater than 50 µM. Besides, the concentration for half-maximal inhibition (IC50) in assay [11] and in assay [14] was greater than 50 µM throughout. The inhibition of growth at 50 µM in assay [3] was less than 50%; in assay [5], greater than 50%; in assay [6], less than 50%; in [9] it was less than 50%; in assay [12], less than 50%; in assay [13] it was less than 50%. Further, the inhibition of growth at 50 µM in assay [15] and in [16] was less than 50% throughout.
`Cn1c(/C=C2/C(=O)Nc3ccc(Br)cc32)nc2ccccc21`: the IC50 in [1] is greater than 50 µM; in [2], 39.6 µM; in assay [4], 41.2 µM; in [7], greater than 50 µM; in assay [8], greater than 50 µM; in assay [10] it was greater than 50 µM. Moreover, the IC50 in assay [11] and in [14] was greater than 50 µM throughout. The inhibition of growth at 50 µM in [3] is less than 50%; in assay [5], greater than 50%; in [6] it was less than 50%; in assay [9] it was greater than 50%; in assay [12] it was less than 50%; in [13], less than 50%. For the same molecule, the inhibition of growth at 50 µM in [15] and in assay [16] was less than 50% each time.
Turning to `CCn1c(/C=C2/C(=O)Nc3ccc(Br)cc32)nc2ccccc21`, the IC50 is 45.8 µM in assay [2]; greater than 50 µM in [4]; greater than 50 µM in assay [8]; 42.6 µM in assay [10]; 40.7 µM in [14]. Also, the inhibition of growth at 50 µM is less than 50% in [3]; greater than 50% in assay [5]; greater than 50% in assay [6]; less than 50% in assay [9]; greater than 50% in [13].
Take `CCn1c(/C=C2/C(=O)Nc3ccccc32)nc2ccccc21`: the IC50 in [1] was greater than 50 µM; in assay [2], greater than 50 µM; in assay [4] it was greater than 50 µM; in assay [8], greater than 50 µM; in [10] it was 38 µM; in assay [11], greater than 50 µM. Moreover, in assay [14], the IC50 is greater than 50 µM. The inhibition of growth at 50 µM was less than 50% in [3]; less than 50% in assay [5]; greater than 50% in assay [6]; less than 50% in assay [9]; less than 50% in assay [12]; less than 50% in [13]. The inhibition of growth at 50 µM in [16] was less than 50%.
Regarding `Cn1c(/C=C2/C(=O)Nc3ccccc32)nc2ccccc21`, the IC50 was greater than 50 µM in assay [1]; 43.2 µM in assay [2]; greater than 50 µM in assay [4]; greater than 50 µM in [7]; greater than 50 µM in assay [8]; greater than 50 µM in [10]. The IC50 in [11] and in assay [14] was greater than 50 µM throughout. Also, the inhibition of growth at 50 µM was less than 50% in assay [3]; greater than 50% in assay [5]; less than 50% in assay [6]; less than 50% in [9]; less than 50% in assay [12]; less than 50% in [13]. The inhibition of growth at 50 µM in assay [15] and in assay [16] was less than 50% throughout.
Take `Cn1c(/C=C2/C(=O)Nc3ccc(F)cc32)nc2ccccc21`: the IC50 in assay [1] was 21.7 µM; in assay [2], 32.3 µM; in assay [4], 34.6 µM; in [7], 31.6 µM; in assay [8] it was 37.8 µM; in assay [10], 34.2 µM. For the same molecule, the values for the IC50 in assay [11] and in assay [14] were 26.9 µM and 29.6 µM, respectively. Also, the inhibition of growth at 50 µM in assay [3], in assay [5], in assay [6], in assay [9], in [12] and in [13] was greater than 50% in each case. For the same molecule, the inhibition of growth at 50 µM in assay [15] and in assay [16] was greater than 50% throughout.

For orientation: IC50 means the concentration at which inhibition is half-maximal.
